# Results taken from ChEMBL document CHEMBL1921744, “Lipophosphonoxins: new modular molecular structures with significant antibacterial properties” (J Med Chem, 2011).
# Activity calls are given as the source filed them. The rule behind the calls is not given here.
# Assays:
# Pseudomonas aeruginosa = assay: Antibacterial activity against Pseudomonas aeruginosa after 24 to 48 hrs by microdilution method; assay type: functional
# Summary of the method: (§1)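 Incubation 24/48 h at 37 °C. MIC read as the lowest concentration inhibiting growth. MBC determined by transferring 10 μL from wells onto blood agar, taken as the lowest concentration with no visible growth.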
# Streptococcus agalactiae = assay: Antibacterial activity against Streptococcus agalactiae after 24 to 48 hrs by microdilution method; assay type: functional; summary of the method: as §1
# [1] = Cytotoxicity against human Erythroid progenitor cells assessed as cell viability after 48 hrs by CellTiter-blue assay; assay type: cell-based
# Summary of the method: (§2)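 Normal human erythroid progenitor cells, expanded from umbilical cord blood, plated at 25000 cells/well immediately before compound addition (added as a 5× predilution in culture medium). Viability by CellTiter-Blue fluorescence 48 h after addition, normalized to untreated cells set as 100%.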
# [2] = Induction of apoptosis in human Erythroid progenitor cells assessed as caspase 3/7 activation after 4 hrs by Caspase-Glo 3/7 assay
# Summary of the method: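 Cord-blood-derived human erythroid progenitor cells plated at 25000 cells/well and exposed to compound prediluted in medium. Caspase 3/7 activation read by Caspase-Glo 3/7 luminescence 4 h after addition, normalized to untreated control cells set as 100%.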
# Escherichia coli [3] = assay: Antibacterial activity against Escherichia coli after 24 to 48 hrs by microdilution method; assay type: functional; summary of the method: as §1
# [4] = Cytotoxicity against human Erythroid progenitor cells assessed as maximum safe concentration after 48 hrs by CellTiter-blue assay; assay type: cell-based; settings: read-out: Activity; summary of the method: as §2
# Bacillus subtilis [5] = assay: Inhibition of Bacillus subtilis RNA polymerase using [alpha-32P]-UTP at 1 mM pretreated for 5 mins measured after 15 mins by electrophoresis analysis
# Summary of the method: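 Reconstituted B. subtilis RNAP σA holoenzyme (6 nM) with supercoiled pLK7 template carrying the rrnB P1 promoter (4 ng/μL). Nucleotides: ATP/CTP/GTP 200 μM, UTP 10 μM plus 2 μM [α-³²P]-UTP. Compound at 1 mM; 5 min preincubation at 30 °C, started with RNAP, stopped after 15 min with formamide/EDTA.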
# Enterococcus faecalis [6] = assay: Antibacterial activity against Enterococcus faecalis CCM 4224 after 24 to 48 hrs by microdilution method; assay type: functional; summary of the method: as §1
# Bacillus subtilis [7] = assay: Antibacterial activity against Bacillus subtilis after 24 to 48 hrs by microdilution method; assay type: functional; summary of the method: as §1
# Staphylococcus aureus [8] = assay: Antibacterial activity against Staphylococcus aureus CCM 4223 after 24 to 48 hrs by microdilution method; assay type: functional; summary of the method: as §1
# Enterococcus faecalis [9] = assay: Antibacterial activity against vancomycin-resistant Enterococcus faecalis SR7914; assay type: functional
# Enterococcus faecalis [10] = assay: Antibacterial activity against Enterococcus faecalis ATCC 29212; assay type: functional
# Staphylococcus aureus [11] = assay: Antibacterial activity against methicillin-sensitive Staphylococcus aureus ATCC 29213; assay type: functional; summary of the method: as §1
# Enterococcus faecium [12] = assay: Antibacterial activity against vancomycin-resistant Enterococcus faecium SR7917; assay type: functional
# Enterococcus faecium [13] = assay: Antibacterial activity against Enterococcus faecium ATCC 19434; assay type: functional; summary of the method: as §1
# Staphylococcus aureus [14] = assay: Antibacterial activity against methicillin-resistant Staphylococcus aureus SR3637; assay type: functional
# Escherichia coli [15] = assay: Antibacterial activity against permeabilized Escherichia coli DH5[alpha] assessed as log reduction of colony forming unit at 10 uM; assay type: functional, organism-based
# Summary of the method: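 Competent (permeabilized) E. coli DH5α cells were mixed with 5 ng pUC18 (ampR) and serially diluted compound or buffer only. Steps: 30 min on ice, heat shock at 42 °C for 90 s, 5 min on ice, then LB without antibiotic for 1 h at 37 °C with shaking. Plated on LB agarose with ampicillin 100 μg/mL overnight at 37 °C. Colonies counted against the no-compound control.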
# [16] = system: Staphylococcus epidermidis; assay: Antibacterial activity against methicillin-resistant Staphylococcus epidermidis 8700/B after 24 to 48 hrs by microdilution method; assay type: functional
# Summary of the method: (§3)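 Broth microdilution MIC on clinical isolates from Teaching Hospital Olomouc, stored at −80 °C. Compounds were serially diluted in brain heart infusion broth over 200–1.56 μg/mL (sometimes extended to 0.78 μg/mL), with an inoculum of 10⁵⁻⁶ CFU/ml per well. Plates were incubated at 37 °C and read at 24/48 h. MIC was taken as the lowest concentration inhibiting growth.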
# Enterococcus faecium [17] = assay: Antibacterial activity against vancomycin-resistant Enterococcus faecium VanA419/ana after 24 to 48 hrs by microdilution method; assay type: functional; summary of the method: as §3
compound,measurement,setting,value
CCCCCCCCCCCCCCCCOCCCOP(=O)(CCN1C[C@@H](O)[C@@H](O)[C@@H](O)C1)OC[C@H]1O[C@@H](n2ccc(=O)[nH]c2=O)[C@H](O)[C@@H]1O (stereo partly specified),MIC,Pseudomonas aeruginosa,> 200 µg/mL
same,MIC,Streptococcus agalactiae,12.5 µg/mL
same,IC50,[1],149 µg/mL
same,Activity,[2],Non-toxic
same,MIC,Escherichia coli [3],> 200 µg/mL
same,MNTC at 48 h,[4],62.5 µg/mL
same,inhibition,Bacillus subtilis [5],inactive
O=C(N[C@H](CO)[C@H](O)c1ccc([N+](=O)[O-])cc1)C(Cl)Cl [CHLORAMPHENICOL],MIC,Streptococcus agalactiae,2 µg/mL
CCCCCCCCCCCCCCCCOP(=O)(CCN1C[C@@H](O)[C@H](O)C1)OC[C@H]1O[C@@H](n2ccc(=O)[nH]c2=O)[C@H](O)[C@@H]1O (stereo in doubt; 12i-P1) [listing 1 of 2 here],Activity,Enterococcus faecalis [6],Active
same,Activity,Bacillus subtilis [7],Active
same,Activity,Streptococcus agalactiae,Active
same,Activity,Staphylococcus aureus [8],Active
"CCCCCCCCCCCCCCCCOP(=O)(CCN1C[C@@H](O)[C@H](O)C1)OC[C@H]1O[C@@H](n2ccc(=O)[nH]c2=O)[C@H](O)[C@@H]1O (single isomer, unassigned; diastereomer 2)",Activity,Enterococcus faecalis [6],Active
same,Activity,Bacillus subtilis [7],Active
same,Activity,Streptococcus agalactiae,Active
same,Activity,Staphylococcus aureus [8],Active
CCCCCCCCCCCCCCC[C@@H](NC[C@@H](NC(=O)N[C@H](C(=O)O)C(C)C)[C@@H]1CCNC(=N)N1)C(=O)NCCCN[C@H](C(=O)O)[C@H](O[C@@H]1O[C@H](CN)[C@@H](O)[C@H]1O)[C@H]1O[C@@H](n2ccc(=O)[nH]c2=O)[C@H](O)[C@@H]1O,MIC,Enterococcus faecalis [9],4 µg/mL
same,MIC,Enterococcus faecalis [10],2 µg/mL
same,MIC,Staphylococcus aureus [11],2 µg/mL
same,MIC,Enterococcus faecium [12],0.25 µg/mL
same,MIC,Enterococcus faecium [13],0.5 µg/mL
same,MIC,Staphylococcus aureus [14],4 µg/mL
CC(C)C[C@@H](NC[C@@H](NC(=O)N[C@H](C(=O)O)C(C)C)[C@@H]1CCNC(=N)N1)C(=O)NCCCN[C@H](C(=O)O)[C@H](O[C@@H]1O[C@H](CN)[C@@H](O)[C@H]1O)[C@H]1O[C@@H](n2ccc(=O)[nH]c2=O)[C@H](O)[C@@H]1O,MIC,Enterococcus faecalis [9],> 64 µg/mL
same,MIC,Enterococcus faecalis [10],> 64 µg/mL
same,MIC,Staphylococcus aureus [11],> 64 µg/mL
same,MIC,Enterococcus faecium [12],> 64 µg/mL
same,MIC,Enterococcus faecium [13],> 64 µg/mL
same,MIC,Staphylococcus aureus [14],> 64 µg/mL
CCOP(=O)(CCN1C[C@@H](O)[C@H](O)C1)OC[C@H]1O[C@@H](n2ccc(=O)[nH]c2=O)[C@H](O)[C@@H]1O (stereo partly specified),MIC,Pseudomonas aeruginosa,> 200 µg/mL
same,Activity,[2],Non-toxic
same,MIC,Escherichia coli [3],> 200 µg/mL
CCCCCCCCCCCCCCCCOP(=O)(CCN1C[C@@H](O)[C@H](O)C1)OC[C@H]1O[C@@H](n2ccc(=O)[nH]c2=O)[C@H](O)[C@@H]1O (mixture of isomers),Activity,Escherichia coli [15],Active
CN(C)[C@@H]1C(O)=C(C(N)=O)C(=O)[C@@]2(O)C(O)=C3C(=O)c4c(O)cccc4[C@@](C)(O)[C@H]3C[C@@H]12 [TETRACYCLINE],MIC,Bacillus subtilis [7],2 µg/mL
same,MIC,Streptococcus agalactiae,1 µg/mL
CCCCCCCCCCCCCCCCOCCCOP(=O)(CCN1C[C@@H](O)[C@H](O)C1)OC[C@H]1O[C@@H](n2ccc(N)nc2=O)[C@H](O)[C@@H]1O (stereo partly specified),MIC,[16],6.25 µg/mL
same,MIC,Enterococcus faecalis [6],6.25 µg/mL
same,MIC,Pseudomonas aeruginosa,> 200 µg/mL
same,MIC,Bacillus subtilis [7],3.13 µg/mL
same,MIC,Streptococcus agalactiae,3.13 µg/mL
same,IC50,[1],67 µg/mL
same,MIC,Enterococcus faecium [17],6.25 µg/mL
same,Activity,[2],Non-toxic
same,MIC,Staphylococcus aureus [8],25 µg/mL
same,MIC,Escherichia coli [3],> 200 µg/mL
same,MNTC at 48 h,[4],31.2 µg/mL
CCCCCCCCCCCCCCCCOCCCOP(=O)(CCN1C[C@H](O)[C@@H](O)C1)OC[C@H]1O[C@@H](n2ccc(=O)[nH]c2=O)[C@H](O)[C@@H]1O (stereo partly specified),MIC,[16],6.25 µg/mL
same,MIC,Enterococcus faecalis [6],12.5 µg/mL
same,MIC,Pseudomonas aeruginosa,> 200 µg/mL
same,MIC,Bacillus subtilis [7],6.25 µg/mL
same,MIC,Streptococcus agalactiae,6.25 µg/mL
same,IC50,[1],47 µg/mL
same,MIC,Enterococcus faecium [17],6.25 µg/mL
same,Activity,[2],Non-toxic
same,MIC,Escherichia coli [3],> 200 µg/mL
same,MNTC at 48 h,[4],31.2 µg/mL
same,inhibition,Bacillus subtilis [5],inactive
CCCCCCCCCCCCCCCCOP(=O)(CCN1C[C@H](O)C[C@H]1CO)OC[C@H]1O[C@@H](n2ccc(=O)[nH]c2=O)[C@H](O)[C@@H]1O (stereo partly specified),MIC,[16],6.25 µg/mL
same,MIC,Enterococcus faecalis [6],6.25 µg/mL
same,MIC,Pseudomonas aeruginosa,> 200 µg/mL
same,MIC,Bacillus subtilis [7],3.13 µg/mL
same,MIC,Streptococcus agalactiae,3.13 µg/mL
same,IC50,[1],116 µg/mL
same,MIC,Enterococcus faecium [17],6.25 µg/mL
same,Activity,[2],Non-toxic
same,MIC,Staphylococcus aureus [8],100 µg/mL
same,MIC,Escherichia coli [3],> 200 µg/mL
same,MNTC at 48 h,[4],62.5 µg/mL
CN[C@H](CC(C)C)C(=O)N[C@H]1C(=O)N[C@@H](CC(N)=O)C(=O)N[C@H]2C(=O)N[C@H]3C(=O)N[C@H](C(=O)N[C@H](C(=O)O)c4cc(O)cc(O)c4-c4cc3ccc4O)[C@H](O)c3ccc(c(Cl)c3)Oc3cc2cc(c3O[C@@H]2O[C@H](CO)[C@@H](O)[C@H](O)[C@H]2O[C@H]2C[C@](C)(N)[C@H](O)[C@H](C)O2)Oc2ccc(cc2Cl)[C@H]1O [VANCOMYCIN],MIC,Enterococcus faecalis [9],> 64 µg/mL
same,MIC,Enterococcus faecalis [10],1 µg/mL
same,MIC,Enterococcus faecium [12],> 64 µg/mL
CCCCCCCCCCCCCCCCOCCCOP(=O)(CCN1C[C@H](O)C[C@@H](O)C1)OC[C@H]1O[C@@H](n2ccc(=O)[nH]c2=O)[C@H](O)[C@@H]1O (stereo partly specified),MIC,Enterococcus faecalis [6],200 µg/mL
same,MIC,Pseudomonas aeruginosa,> 200 µg/mL
same,MIC,Bacillus subtilis [7],100 µg/mL
same,MIC,Streptococcus agalactiae,6.25 µg/mL
same,IC50,[1],53 µg/mL
same,Activity,[2],Non-toxic
same,MIC,Escherichia coli [3],> 200 µg/mL
same,MNTC at 48 h,[4],31.2 µg/mL
same,inhibition,Bacillus subtilis [5],inactive
CC(C)(C)C(=O)SCCOP(=O)(CCN1C[C@@H](O)[C@H](O)C1)OC[C@H]1O[C@@H](n2ccc(=O)[nH]c2=O)[C@H](O)[C@@H]1O (stereo partly specified),MIC,Pseudomonas aeruginosa,> 200 µg/mL
same,IC50,[1],> 1000 µg/mL
same,Activity,[2],Non-toxic
same,MIC,Escherichia coli [3],> 200 µg/mL
same,MNTC at 48 h,[4],> 1000 µg/mL
CCCCCCCCCCCCCCCCOP(=O)(CCN1C[C@@H](O)[C@H](O)C1)OC[C@H]1O[C@@H](n2ccc(=O)[nH]c2=O)[C@H](O)[C@@H]1O (stereo in doubt; 12i-P1) [listing 2 of 2 here],Activity,[2],Toxic
CCCCCCCCCCCCCCC[C@H](NC[C@@H](NC(=O)N[C@H](C(=O)O)C(C)C)[C@@H]1CCNC(=N)N1)C(=O)NCCCN[C@H](C(=O)O)[C@H](O[C@@H]1O[C@H](CN)[C@@H](O)[C@H]1O)[C@H]1O[C@@H](n2ccc(=O)[nH]c2=O)[C@H](O)[C@@H]1O,MIC,Enterococcus faecalis [9],4 µg/mL
same,MIC,Enterococcus faecalis [10],4 µg/mL
same,MIC,Staphylococcus aureus [11],2 µg/mL
same,MIC,Enterococcus faecium [12],2 µg/mL
same,MIC,Enterococcus faecium [13],4 µg/mL
same,MIC,Staphylococcus aureus [14],4 µg/mL
